Data as given in ChEMBL document CHEMBL1136812, “Structure-activity relationships of dimethindene derivatives as new M2-selective muscarinic receptor antagonists” (J Med Chem, 2003).
pKi: −log10 of the molar value.

What follows are compounds tested against T1, Muscarinic acetylcholine receptor M1 (Homo sapiens, UniProt P11229) (assay: Binding affinity towards cloned human muscarinic acetylcholine receptor M1 stably expressed in CHO-K1 cells using [3H]N-methylscopolamine).
T1 sequence (P11229 whole entry): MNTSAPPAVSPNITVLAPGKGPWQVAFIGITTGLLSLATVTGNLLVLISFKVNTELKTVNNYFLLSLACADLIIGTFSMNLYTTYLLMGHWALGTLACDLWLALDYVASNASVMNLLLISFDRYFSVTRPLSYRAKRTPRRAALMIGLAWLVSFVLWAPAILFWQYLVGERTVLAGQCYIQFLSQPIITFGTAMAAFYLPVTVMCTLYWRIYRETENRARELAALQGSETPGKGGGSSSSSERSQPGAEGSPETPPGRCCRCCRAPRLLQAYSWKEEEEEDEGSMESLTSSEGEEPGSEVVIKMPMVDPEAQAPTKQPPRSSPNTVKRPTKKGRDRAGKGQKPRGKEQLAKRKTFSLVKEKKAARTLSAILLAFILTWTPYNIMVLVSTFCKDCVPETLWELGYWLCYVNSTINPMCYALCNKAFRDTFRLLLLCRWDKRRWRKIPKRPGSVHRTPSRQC
Assay type: cell-based
`Cc1ccc2c(c1)CC(CCN(C)C)=C2C(C)c1ccccn1` (stereo unspecified) was tested, and the pKi was 6.25.
`CCC(C1=C(CCN(C)C)Cc2cc(Cl)ccc21)c1ccccn1` (stereo unspecified) showed a pKi of 6.65.
`CCC(C1=C(CCN(C)C)Cc2ccccc21)c1ccccn1` (stereo unspecified) showed a pKi of 6.62.
In the case of `CC(C1=C(CCN2CCOCC2)Cc2ccccc21)c1ccccn1` (stereo unspecified), the pKi was 5.36.
In the case of `CC(C1=C(CCN(C)C)Cc2ccccc21)c1ccccc1` (stereo unspecified), the pKi was 6.80.
`CC(C1=C(CCN2CCCC2)Cc2ccccc21)c1ccccn1` (stereo unspecified) was tested, and the pKi was 5.98.
With `CN(C)CCC1=C(C(C)(C)c2ccccn2)c2ccccc2C1` the pKi was 7.28.
`CC(C1=C(CCN(C(C)C)C(C)C)Cc2ccccc21)c1ccccn1` (stereo in doubt; (+)-19) showed a pKi of 5.23.
For `CN(C)CCC1=C(C(c2ccccc2)c2ccccn2)c2ccccc2C1` (stereo unspecified), the pKi was 7.36.

Each compound was assayed against Muscarinic acetylcholine receptor M3 (Homo sapiens, UniProt P20309) (assay: Binding affinity towards cloned human muscarinic acetylcholine receptor M3 stably expressed in CHO-K1 cells using [3H]N-methylscopolamine).
Muscarinic acetylcholine receptor M3, sequence (P20309 whole entry): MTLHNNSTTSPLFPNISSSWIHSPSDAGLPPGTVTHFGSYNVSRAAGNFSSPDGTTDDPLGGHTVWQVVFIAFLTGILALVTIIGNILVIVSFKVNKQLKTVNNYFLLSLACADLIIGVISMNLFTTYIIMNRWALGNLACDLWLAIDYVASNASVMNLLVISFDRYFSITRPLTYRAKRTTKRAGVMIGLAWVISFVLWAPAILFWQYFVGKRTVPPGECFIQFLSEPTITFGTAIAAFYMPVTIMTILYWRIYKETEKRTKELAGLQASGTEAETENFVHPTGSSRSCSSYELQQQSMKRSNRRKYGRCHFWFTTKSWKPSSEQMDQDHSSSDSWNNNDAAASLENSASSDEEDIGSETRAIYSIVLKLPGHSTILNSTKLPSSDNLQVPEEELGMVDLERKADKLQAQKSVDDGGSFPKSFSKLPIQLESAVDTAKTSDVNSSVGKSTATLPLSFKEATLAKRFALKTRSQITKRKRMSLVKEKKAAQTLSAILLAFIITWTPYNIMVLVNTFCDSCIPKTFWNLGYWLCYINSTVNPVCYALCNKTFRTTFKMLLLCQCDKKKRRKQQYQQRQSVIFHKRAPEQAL
Assay type: cell-based
Compound `Cc1ccc2c(c1)CC(CCN(C)C)=C2C(C)c1ccccn1` (stereo unspecified) has a pKi of 6.30.
Work on `CCC(C1=C(CCN(C)C)Cc2cc(Cl)ccc21)c1ccccn1` (stereo unspecified) yielded a pKi of 6.55.
`CCC(C1=C(CCN(C)C)Cc2ccccc21)c1ccccn1` (stereo unspecified) showed a pKi of 6.51.
`CC(C1=C(CCN2CCOCC2)Cc2ccccc21)c1ccccn1` (stereo unspecified) gave a pKi of 5.56.
In the case of `CC(C1=C(CCN(C)C)Cc2ccccc21)c1ccccc1` (stereo unspecified), the pKi was 6.54.
In the case of `CC(C1=C(CCN2CCCC2)Cc2ccccc21)c1ccccn1` (stereo unspecified), the pKi was 5.72.
Compound `CN(C)CCC1=C(C(C)(C)c2ccccn2)c2ccccc2C1` has a pKi of 7.59.
Compound `CC(C1=C(CCN(C(C)C)C(C)C)Cc2ccccc21)c1ccccn1` (stereo in doubt; (+)-19) has a pKi of 4.68.
For `CN(C)CCC1=C(C(c2ccccc2)c2ccccn2)c2ccccc2C1` (stereo unspecified), the pKi was 7.17.

What follows are compounds tested against T2, Muscarinic acetylcholine receptor M5 (Homo sapiens, UniProt P08912) (assay: Binding affinity towards cloned human muscarinic acetylcholine receptor M5 stably expressed in CHO-K1 cells using [3H]N-methylscopolamine).
T2 sequence (P08912 whole entry): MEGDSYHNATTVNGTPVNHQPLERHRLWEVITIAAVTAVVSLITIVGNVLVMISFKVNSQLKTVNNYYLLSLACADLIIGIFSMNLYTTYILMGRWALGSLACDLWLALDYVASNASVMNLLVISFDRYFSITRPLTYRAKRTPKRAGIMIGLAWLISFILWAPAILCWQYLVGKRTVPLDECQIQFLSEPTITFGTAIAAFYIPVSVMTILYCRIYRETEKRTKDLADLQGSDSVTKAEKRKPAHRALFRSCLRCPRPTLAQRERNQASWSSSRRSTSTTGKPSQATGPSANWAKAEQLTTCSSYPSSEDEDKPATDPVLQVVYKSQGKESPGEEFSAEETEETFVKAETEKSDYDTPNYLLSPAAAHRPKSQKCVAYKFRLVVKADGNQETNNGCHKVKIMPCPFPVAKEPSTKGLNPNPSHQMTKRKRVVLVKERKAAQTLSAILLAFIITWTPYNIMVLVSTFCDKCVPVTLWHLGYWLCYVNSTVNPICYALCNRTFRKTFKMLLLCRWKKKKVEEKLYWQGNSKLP
Assay type: cell-based
Compound `Cc1ccc2c(c1)CC(CCN(C)C)=C2C(C)c1ccccn1` (stereo unspecified) has a pKi of 5.84.
With `CCC(C1=C(CCN(C)C)Cc2cc(Cl)ccc21)c1ccccn1` (stereo unspecified) the pKi was 6.11.
`CCC(C1=C(CCN(C)C)Cc2ccccc21)c1ccccn1` (stereo unspecified) gave a pKi of 6.17.
For `CC(C1=C(CCN2CCOCC2)Cc2ccccc21)c1ccccn1` (stereo unspecified), the pKi was 5.57.
`CC(C1=C(CCN(C)C)Cc2ccccc21)c1ccccc1` (stereo unspecified) was tested, and the pKi was 6.51.
In the case of `CC(C1=C(CCN2CCCC2)Cc2ccccc21)c1ccccn1` (stereo unspecified), the pKi was 5.70.
`CN(C)CCC1=C(C(C)(C)c2ccccn2)c2ccccc2C1` showed a pKi of 6.43.
`CC(C1=C(CCN(C(C)C)C(C)C)Cc2ccccc21)c1ccccn1` (stereo in doubt; (+)-19) showed a pKi of 5.29.
`CN(C)CCC1=C(C(c2ccccc2)c2ccccn2)c2ccccc2C1` (stereo unspecified) showed a pKi of 7.18.

What follows are compounds tested against Histamine H1 receptor (Homo sapiens, UniProt P35367) (assay: Compound was evaluated for binding affinity towards cloned human histamine H1 receptors stably expressed in CHO-K1 cells using [3H]mepyramine).
Histamine H1 receptor, sequence (P35367 whole entry): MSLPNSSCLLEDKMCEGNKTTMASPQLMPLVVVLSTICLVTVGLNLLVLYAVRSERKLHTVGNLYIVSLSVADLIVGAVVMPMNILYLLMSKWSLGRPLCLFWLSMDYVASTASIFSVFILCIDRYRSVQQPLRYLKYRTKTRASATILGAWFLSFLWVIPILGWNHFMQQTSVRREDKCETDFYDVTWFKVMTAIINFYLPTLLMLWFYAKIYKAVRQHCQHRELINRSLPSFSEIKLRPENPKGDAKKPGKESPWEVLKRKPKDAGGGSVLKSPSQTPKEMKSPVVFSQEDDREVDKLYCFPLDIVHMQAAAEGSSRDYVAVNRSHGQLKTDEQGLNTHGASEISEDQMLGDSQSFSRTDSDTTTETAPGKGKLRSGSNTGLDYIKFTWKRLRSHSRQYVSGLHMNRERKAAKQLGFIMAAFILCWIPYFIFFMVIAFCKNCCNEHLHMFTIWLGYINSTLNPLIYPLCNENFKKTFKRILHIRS
Assay type: cell-based
Summary of the method: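 CHO-K1 membranes with stable human H1 receptor, 18 µg/mL final protein. […] Nonspecific binding with 0.1 mM terfenadine. Filtered and counted. Ki by Cheng-Prusoff. pKi mean ± SD, ≥3 experiments in duplicate.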
For `CC(C1=C(CCN(C(C)C)C(C)C)Cc2ccccc21)c1ccccn1` (stereo in doubt; (+)-19), the pKi was 6.66.

These compounds were tested against T3, Muscarinic acetylcholine receptor M4 (Homo sapiens, UniProt P08173) (assay: Binding affinity towards cloned human muscarinic acetylcholine receptor M4 stably expressed in CHO-K1 cells using [3H]N-methylscopolamine).
T3 sequence (P08173 whole entry): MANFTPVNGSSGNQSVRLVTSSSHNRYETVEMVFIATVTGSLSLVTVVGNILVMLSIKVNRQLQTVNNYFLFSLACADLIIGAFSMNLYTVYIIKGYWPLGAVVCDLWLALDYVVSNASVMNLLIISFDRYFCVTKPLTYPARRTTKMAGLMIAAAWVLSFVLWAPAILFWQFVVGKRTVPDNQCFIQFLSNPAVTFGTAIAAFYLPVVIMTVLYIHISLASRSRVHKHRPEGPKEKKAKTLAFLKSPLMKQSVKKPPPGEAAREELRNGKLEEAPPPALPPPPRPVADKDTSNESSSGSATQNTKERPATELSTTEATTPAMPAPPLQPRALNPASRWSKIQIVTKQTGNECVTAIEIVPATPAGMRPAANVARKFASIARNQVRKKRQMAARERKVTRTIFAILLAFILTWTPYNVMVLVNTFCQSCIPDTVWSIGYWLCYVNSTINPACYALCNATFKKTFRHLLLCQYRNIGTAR
Assay type: cell-based
In the case of `Cc1ccc2c(c1)CC(CCN(C)C)=C2C(C)c1ccccn1` (stereo unspecified), the pKi was 5.85.
Work on `CCC(C1=C(CCN(C)C)Cc2cc(Cl)ccc21)c1ccccn1` (stereo unspecified) yielded a pKi of 6.08.
`CCC(C1=C(CCN(C)C)Cc2ccccc21)c1ccccn1` (stereo unspecified) showed a pKi of 6.18.
Work on `CC(C1=C(CCN2CCOCC2)Cc2ccccc21)c1ccccn1` (stereo unspecified) yielded a pKi of 5.38.
Compound `CC(C1=C(CCN(C)C)Cc2ccccc21)c1ccccc1` (stereo unspecified) has a pKi of 6.43.
`CC(C1=C(CCN2CCCC2)Cc2ccccc21)c1ccccn1` (stereo unspecified) gave a pKi of 5.91.
In the case of `CN(C)CCC1=C(C(C)(C)c2ccccn2)c2ccccc2C1`, the pKi was 7.09.
`CC(C1=C(CCN(C(C)C)C(C)C)Cc2ccccc21)c1ccccn1` (stereo in doubt; (+)-19) gave a pKi of 5.26.
For `CN(C)CCC1=C(C(c2ccccc2)c2ccccn2)c2ccccc2C1` (stereo unspecified), the pKi was 6.89.

What follows are compounds tested against T4, Muscarinic acetylcholine receptor M2 (Homo sapiens, UniProt P08172) (assay: Binding affinity towards cloned human muscarinic acetylcholine receptor M2 stably expressed in CHO-K1 cells using [3H]N-methylscopolamine).
T4 sequence (P08172 whole entry): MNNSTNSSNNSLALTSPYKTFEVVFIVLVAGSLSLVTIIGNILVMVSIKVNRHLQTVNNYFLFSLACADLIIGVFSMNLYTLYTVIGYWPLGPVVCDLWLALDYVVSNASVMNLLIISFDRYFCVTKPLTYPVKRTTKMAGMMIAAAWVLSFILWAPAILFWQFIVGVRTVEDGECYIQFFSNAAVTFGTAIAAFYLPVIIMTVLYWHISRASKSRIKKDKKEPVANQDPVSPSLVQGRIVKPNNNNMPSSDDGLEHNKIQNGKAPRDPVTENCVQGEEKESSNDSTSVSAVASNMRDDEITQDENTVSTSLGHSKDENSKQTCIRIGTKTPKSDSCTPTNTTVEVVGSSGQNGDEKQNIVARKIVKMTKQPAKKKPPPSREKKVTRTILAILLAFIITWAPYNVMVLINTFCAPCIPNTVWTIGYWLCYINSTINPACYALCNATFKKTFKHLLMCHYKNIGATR
Assay type: cell-based
Compound `Cc1ccc2c(c1)CC(CCN(C)C)=C2C(C)c1ccccn1` (stereo unspecified) has a pKi of 6.23.
Compound `CCC(C1=C(CCN(C)C)Cc2cc(Cl)ccc21)c1ccccn1` (stereo unspecified) has a pKi of 6.97.
Compound `CCC(C1=C(CCN(C)C)Cc2ccccc21)c1ccccn1` (stereo unspecified) has a pKi of 7.01.
For `CC(C1=C(CCN2CCOCC2)Cc2ccccc21)c1ccccn1` (stereo unspecified), the pKi was 5.84.
With `CC(C1=C(CCN(C)C)Cc2ccccc21)c1ccccc1` (stereo unspecified) the pKi was 6.59.
`CC(C1=C(CCN2CCCC2)Cc2ccccc21)c1ccccn1` (stereo unspecified) showed a pKi of 6.40.
For `CN(C)CCC1=C(C(C)(C)c2ccccn2)c2ccccc2C1`, the pKi was 7.81.
`CC(C1=C(CCN(C(C)C)C(C)C)Cc2ccccc21)c1ccccn1` (stereo in doubt; (+)-19) gave a pKi of 6.24.
Compound `CN(C)CCC1=C(C(c2ccccc2)c2ccccn2)c2ccccc2C1` (stereo unspecified) has a pKi of 6.64.
